FGF22 binding: FGF22 (human) thermal shift binding; activity (Tm shift, normalised), % at 9.99 µM; 340,000 tested, 1.5% active; Q9HCT0; recombinant FGF22 thermal shift, SYPRO orange fluorescence; percent of sucrose octasulfate shift, DMSO zero;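 active = mean Tm shift, scaled 0 neutral to 100 positive control, at about 1.3% or above, every replicate too, limit read from the data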
Target sequence (Q9HCT0 whole entry, looked up): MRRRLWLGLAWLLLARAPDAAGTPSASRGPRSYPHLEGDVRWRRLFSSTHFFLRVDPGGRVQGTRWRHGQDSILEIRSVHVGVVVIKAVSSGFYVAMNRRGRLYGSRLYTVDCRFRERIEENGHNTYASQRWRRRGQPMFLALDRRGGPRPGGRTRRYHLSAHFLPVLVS
Env fusion inh: blocks HIV Env-driven cell-cell fusion | HeLa-JRFL Env/CEM21 cell fusion, luciferase | inhibition, % at 12.3 µM | 360,000 tested, 1.1% active;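 active = mean replicate inhibition score of at least 50 and every replicate individually at or above 50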;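 note: 0% = plate neutral controls and 100% = maraviroc near 300 nM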
Cneo AK release: Cryptococcus neoformans lysis via adenylate kinase release | C. neoformans lysis, adenylate kinase release luminescence, 4 h; normalised: neutral wells 0, clomiphene wells 100 | lysis activity, % at 15 µM | 360,000 tested, 0.2% active | AID 651654;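 active = mean lysis activity across replicates of at least 80%, whatever share of replicates individually reach that level; inactive = mean lysis activity below 80%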
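Signal: Adenylate kinase release luminescence | Assay system: Log-phase Cryptococcus neoformans yeast cells | Input: Cells at 5 × 10^6 per mL | Buffer or medium: Fresh YPD growth medium | Compound: Single dose | Schedule: Static 4 h at 37 °C with compound, 1 h detection | Controls: Clomiphene | Read-out: Luminescence rise reflecting yeast cell lysis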
ERAP1 inh: blocks human ERAP1 aminopeptidase activity; Q9NZ08; recombinant ERAP1, Leu-AMC fluorescence, 60 min; inhibition, % at 10.7 µM; 340,000 tested, 0.15% active;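 active = mean replicate inhibition of at least 30%, or all replicates individually reaching that 30% level; inactive = mean below 30% and not every replicate reaching it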;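 note: 0% = neutral control wells and 100% = L-leucinethiol positive control wells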
PGC1a acetyl inh: modulators of PGC1a acetylation; inhibition, % at 15.6 µM; 350,000 tested, 0.17% active; U2OS PGC1a acetylation, AlphaScreen anti-acetyl-lysine; with virally co-expressed GCN5 acetyltransferase; AID 651687;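 active = every replicate shows inhibition of at least 40%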;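 note: 0% = neutral control wells and 100% = positive control wells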
rRNA inh HTS: inhibits bacterial ribosomal RNA function over humanized ribosomes. GFP signal change (wild-type ribosome), % (test concentration not listed). 350,000 tested, 1.6% active. E. coli WT GFP vs humanized-ribosome RFP mutants, fluorescence, 24 h; stronger effect = lower value; DMSO median 0, no signal -100;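 active = significant combined selectivity score with lowered wild-type GFP, culture density cut under 30%, mutant RFP and density less affected; inactive = any of these conditions unmet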
An asterisk follows results filed as active; [ ] = another dose, or the depositor's remark. A selection: hits, their analogues and other compounds. The true share with any hit is near 3.5%.

How did CC(C)NC(=O)N(C)C[C@H]1Oc2ccc(NC(=O)Nc3ccc(C(F)(F)F)cc3)cc2CC(=O)N([C@H](C)CO)C[C@@H]1C do in these assays?
FGF22 binding: -0.3; Env fusion inh: -35.2[16.7 µM]; Cneo AK release: 4.0; ERAP1 inh: 6.1; PGC1a acetyl inh: 0.6; rRNA inh HTS: 1.2

Results for CCCC(=O)Nc1ccc2c(c1)C(=O)N(C)[C@H]1CC[C@H](CC(=O)NC3CCCC3)O[C@H]1CO2 ?
FGF22 binding: -0.2; Env fusion inh: -7.0[16.7 µM]; Cneo AK release: 0.3; ERAP1 inh: -0.5; PGC1a acetyl inh: -7.7; rRNA inh HTS: 0.8

Results for CC1CCN(C(=O)c2ncn3c2C(=O)NC[C@@H]3C)CC1 ?
FGF22 binding: -0.4; Env fusion inh: 101.2*; ERAP1 inh: -3.6; rRNA inh HTS: -1.9

What do the screens show for `Brc1ccc2c(c1)-c1ccccc1C1=NCCN12`?
FGF22 binding: 43.4*; Env fusion inh: -374.0; Cneo AK release: 3.7; ERAP1 inh: -3.7; PGC1a acetyl inh: -5.1; rRNA inh HTS: -39.8

Results for CCN(CC)C(=O)C1CCCN(c2ccccc2[N+](=O)[O-])C1 (stereo not given) ?
FGF22 binding: 43.0*; Env fusion inh: 1.6; ERAP1 inh: 6.1; PGC1a acetyl inh: -4.8; rRNA inh HTS: 30.3

Results for COc1ccc2[nH]cc(CCNC(=O)C3CC(=O)N(c4ccc(Cl)cc4)C3)c2c1 (stereo not given) ?
FGF22 binding: -0.3; Env fusion inh: -1.2; Cneo AK release: -1.5; ERAP1 inh: 1.8; PGC1a acetyl inh: 8.2; rRNA inh HTS: -23.8*

Results for Cc1ccc(S(=O)(=O)N2[C@@H](c3cccc(Cl)c3)C(C(=O)O)=CC[C@H]2c2cccc(C)c2)cc1 ?
FGF22 binding: 0.8; Env fusion inh: -0.4; Cneo AK release: -0.4; ERAP1 inh: 3.3; rRNA inh HTS: -22.6*

How did COC(=O)C1=C(C)N(Cc2cccc(C(F)(F)F)c2)C(=NCc2ccc3c(c2)OCO3)NC1c1ccc(Cl)cc1 (stereo not given) do in these assays?
FGF22 binding: -0.2; Env fusion inh: 63.5*; ERAP1 inh: -1.0; rRNA inh HTS: -45.5

What do the screens show for `O=C(CSc1ncc(-c2ccccc2)[nH]1)Nc1ccccc1`?
FGF22 binding: -0.1; Cneo AK release: -0.9; ERAP1 inh: -0.5; PGC1a acetyl inh: -13.7; rRNA inh HTS: -32.2*

Results for Cn1[nH]c(C(F)(F)F)c(C=NCc2ccc(Cl)cc2)c1=O ?
FGF22 binding: 0.1; Env fusion inh: 6.4; Cneo AK release: -0.6; ERAP1 inh: 0.7; rRNA inh HTS: 9.7

What do the screens show for `COC(=O)C1=C(C)N(C)C(=NCc2ccc3c(c2)OCO3)NC1c1ccc(C(F)(F)F)cc1` (stereo not given)?
FGF22 binding: 42.6; Env fusion inh: 57.2*; ERAP1 inh: 0.4; rRNA inh HTS: -19.4

How did O=C1COc2ccc(-c3csc(=Nc4ccc(OC(F)F)cc4)n3CC3CCCO3)cc2N1 (stereo not given) do in these assays?
Env fusion inh: 92.4*; Cneo AK release: 0.4; PGC1a acetyl inh: 7.0

What do the screens show for `O=C(NCc1cccnc1)[C@@H]1CC=C[C@@H]2CCN(Cc3ccc(Cl)c(Cl)c3)C(=O)[C@@H]21`?
FGF22 binding: -0.2; Env fusion inh: 20.0; Cneo AK release: 1.3; ERAP1 inh: -4.6; PGC1a acetyl inh: 0.1; rRNA inh HTS: -52.8

Results for O=[N+]([O-])c1ccc(O)c(/C=N/NC(=S)Nc2ccc(Cl)cc2Cl)c1 ?
FGF22 binding: 0.2; Env fusion inh: 31.4; Cneo AK release: -1.8; ERAP1 inh: 0.2; PGC1a acetyl inh: 4.7; rRNA inh HTS: -15.3

Results for CC(C)c1ccc(OC(=O)c2cccc(S(=O)(=O)N3CCN(C)CC3)c2)cc1 ?
FGF22 binding: 0.0; Env fusion inh: 14.2; Cneo AK release: -0.8; ERAP1 inh: 105.8*; PGC1a acetyl inh: 1.8; rRNA inh HTS: -0.1

Results for O=C(Cc1ccccc1[N+](=O)[O-])NCc1ccncc1 ?
Env fusion inh: -4.7; Cneo AK release: -2.6; ERAP1 inh: -0.7; rRNA inh HTS: 12.9

Bioassay records deposited in PubChem BioAssay by Broad Institute.
